# Results taken from ChEMBL document CHEMBL1156448, “Identification of an efficacy switch region in the ghrelin receptor responsible for interchange between agonism and inverse agonism” (J Biol Chem, 2007).
# Key:
# [1] = biological target: T1, Growth hormone secretagogue receptor type 1 (Homo sapiens, UniProt Q92847); experiment: Agonist activity at human wild type ghrelin receptor expressed in african green monkey COS7 cells assessed as stimulation of constitutively stimulated inositol phosphate accumulation; format: functional, cell-based, COS-7
# Procedure, shortened: (§1)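 COS-7 cells transiently transfected (calcium phosphate with chloroquine, cDNA amount giving maximal basal signaling, 20 μg/75 cm2). After 1 day, labeled 24 h with 5 μCi myo-[3H]inositol. Washed in HEPES buffer pH 7.4, preincubated 30 min at 37 °C with 10 mM LiCl, then exposed to peptide concentrations for 45 min at 37 °C. Formic acid extraction, anion-exchange purification. Duplicate determinations. EC50 by nonlinear regression.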
# Target sequence in this assay (Q92847 whole entry): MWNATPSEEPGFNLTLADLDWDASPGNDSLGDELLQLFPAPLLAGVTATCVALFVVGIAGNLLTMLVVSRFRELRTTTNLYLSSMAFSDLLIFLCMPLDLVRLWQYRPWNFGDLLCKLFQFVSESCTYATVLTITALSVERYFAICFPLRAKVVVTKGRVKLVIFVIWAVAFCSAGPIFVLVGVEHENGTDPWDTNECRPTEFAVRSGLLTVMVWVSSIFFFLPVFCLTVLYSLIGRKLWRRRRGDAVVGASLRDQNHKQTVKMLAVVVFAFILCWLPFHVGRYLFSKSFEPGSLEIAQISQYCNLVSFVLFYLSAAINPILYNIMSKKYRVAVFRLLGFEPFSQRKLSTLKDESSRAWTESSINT
# [2] = biological target: T1, Growth hormone secretagogue receptor type 1; experiment: Agonist activity at human ghrelin receptor Asp2:20Asn(Asp99) mutant expressed in african green monkey COS7 cells assessed as stimulation of constitutively stimulated inositol phosphate accumulation; format: functional, cell-based; conditions: cos-7; procedure, shortened: as §1
# Target sequence in this assay (Q92847 whole entry, looked up): as the sequence (Q92847 whole entry) above
# [3] = biological target: Growth hormone secretagogue receptor type 1 (Homo sapiens, UniProt Q92847, D99K); experiment: Agonist activity at human ghrelin receptor Asp2:20Lys(Asp99) mutant expressed in african green monkey COS7 cells assessed as stimulation of constitutively stimulated inositol phosphate accumulation; format: functional, cell-based, COS-7; procedure, shortened: as §1
# Chain of Growth hormone secretagogue receptor type 1 (Homo sapiens, UniProt Q92847, D99K) (Q92847 whole entry D99K): as the sequence (Q92847 whole entry) above, with D99K counted along it
# [4] = biological target: Growth hormone secretagogue receptor type 1 (Homo sapiens, UniProt Q92847, F119S); experiment: Agonist activity at human ghrelin receptor Phe3:04Ser(phe119) mutant expressed in african green monkey COS7 cells assessed as stimulation of constitutively stimulated inositol phosphate accumulation; format: functional, cell-based, COS-7; procedure, shortened: as §1
# Chain of Growth hormone secretagogue receptor type 1 (Homo sapiens, UniProt Q92847, F119S) (Q92847 whole entry F119S): as the sequence (Q92847 whole entry) above, with F119S counted along it
# [5] = biological target: Growth hormone secretagogue receptor type 1 (Homo sapiens, UniProt Q92847, Q120A); experiment: Agonist activity at human ghrelin receptor Gln3:05Ala(Gln120) mutant expressed in african green monkey COS7 cells assessed as stimulation of constitutively stimulated inositol phosphate accumulation; format: functional, cell-based, COS-7; procedure, shortened: as §1
# Chain of Growth hormone secretagogue receptor type 1 (Homo sapiens, UniProt Q92847, Q120A) (Q92847 whole entry Q120A): as the sequence (Q92847 whole entry) above, with Q120A counted along it
# [6] = biological target: Growth hormone secretagogue receptor type 1 (Homo sapiens, UniProt Q92847, E124Q); experiment: Agonist activity at human ghrelin receptor Glu3:09Gln(Glu124) mutant expressed in african green monkey COS7 cells assessed as stimulation of constitutively stimulated inositol phosphate accumulation; format: functional, cell-based, COS-7; procedure, shortened: as §1
# Chain of Growth hormone secretagogue receptor type 1 (Homo sapiens, UniProt Q92847, E124Q) (Q92847 whole entry E124Q): as the sequence (Q92847 whole entry) above, with E124Q counted along it
# [7] = biological target: Growth hormone secretagogue receptor type 1 (Homo sapiens, UniProt Q92847, S174A); experiment: Agonist activity at human ghrelin receptor Ser4:16Ala(Ser174) mutant expressed in african green monkey COS7 cells assessed as stimulation of constitutively stimulated inositol phosphate accumulation; format: functional, cell-based, COS-7; procedure, shortened: as §1
# Chain of Growth hormone secretagogue receptor type 1 (Homo sapiens, UniProt Q92847, S174A) (Q92847 whole entry S174A): as the sequence (Q92847 whole entry) above, with S174A counted along it
# [8] = biological target: Growth hormone secretagogue receptor type 1 (Homo sapiens, UniProt Q92847, I178A); experiment: Agonist activity at human ghrelin receptor Ile4:20Ala(Ile178) mutant expressed in african green monkey COS7 cells assessed as stimulation of constitutively stimulated inositol phosphate accumulation; format: functional, cell-based, COS-7; procedure, shortened: as §1
# Chain of Growth hormone secretagogue receptor type 1 (Homo sapiens, UniProt Q92847, I178A) (Q92847 whole entry I178A): as the sequence (Q92847 whole entry) above, with I178A counted along it
# [9] = biological target: Growth hormone secretagogue receptor type 1 (Homo sapiens, UniProt Q92847, M213A); experiment: Agonist activity at human ghrelin receptor Met5:05Ala(Met213) mutant expressed in african green monkey COS7 cells assessed as stimulation of constitutively stimulated inositol phosphate accumulation; format: functional, cell-based, COS-7; procedure, shortened: as §1
# Chain of Growth hormone secretagogue receptor type 1 (Homo sapiens, UniProt Q92847, M213A) (Q92847 whole entry M213A): as the sequence (Q92847 whole entry) above, with M213A counted along it
# [10] = biological target: Growth hormone secretagogue receptor type 1 (Homo sapiens, UniProt Q92847, V216A); experiment: Agonist activity at human ghrelin receptor Val5:08Ala(Val216) mutant expressed in african green monkey COS7 cells assessed as stimulation of constitutively stimulated inositol phosphate accumulation; format: functional, cell-based, COS-7; procedure, shortened: as §1
# Chain of Growth hormone secretagogue receptor type 1 (Homo sapiens, UniProt Q92847, V216A) (Q92847 whole entry V216A): as the sequence (Q92847 whole entry) above, with V216A counted along it
# [11] = biological target: Growth hormone secretagogue receptor type 1 (Homo sapiens, UniProt Q92847, S217A); experiment: Agonist activity at human ghrelin receptor Ser5:09Ala(Ser217) mutant expressed in african green monkey COS7 cells assessed as stimulation of constitutively stimulated inositol phosphate accumulation; format: functional, cell-based, COS-7; procedure, shortened: as §1
# Chain of Growth hormone secretagogue receptor type 1 (Homo sapiens, UniProt Q92847, S217A) (Q92847 whole entry S217A): as the sequence (Q92847 whole entry) above, with S217A counted along it
# [12] = biological target: Growth hormone secretagogue receptor type 1 (Homo sapiens, UniProt Q92847, F220A); experiment: Agonist activity at human ghrelin receptor Phe5:12Ala(Phe220) mutant expressed in african green monkey COS7 cells assessed as stimulation of constitutively stimulated inositol phosphate accumulation; format: functional, cell-based, COS-7; procedure, shortened: as §1
# Chain of Growth hormone secretagogue receptor type 1 (Homo sapiens, UniProt Q92847, F220A) (Q92847 whole entry F220A): as the sequence (Q92847 whole entry) above, with F220A counted along it
# [13] = biological target: Growth hormone secretagogue receptor type 1 (Homo sapiens, UniProt Q92847, F279A); experiment: Agonist activity at human ghrelin receptor Phe6:16Ala(Phe279) mutant expressed in african green monkey COS7 cells assessed as stimulation of constitutively stimulated inositol phosphate accumulation; format: functional, cell-based, COS-7; procedure, shortened: as §1
# Chain of Growth hormone secretagogue receptor type 1 (Homo sapiens, UniProt Q92847, F279A) (Q92847 whole entry F279A): as the sequence (Q92847 whole entry) above, with F279A counted along it
# [14] = biological target: Growth hormone secretagogue receptor type 1 (Homo sapiens, UniProt Q92847, R283Q); experiment: Agonist activity at human ghrelin receptor Arg6:20Gln(Arg283) mutant expressed in african green monkey COS7 cells assessed as stimulation of constitutively stimulated inositol phosphate accumulation; format: functional, cell-based, COS-7; procedure, shortened: as §1
# Chain of Growth hormone secretagogue receptor type 1 (Homo sapiens, UniProt Q92847, R283Q) (Q92847 whole entry R283Q): as the sequence (Q92847 whole entry) above, with R283Q counted along it
# [15] = biological target: Growth hormone secretagogue receptor type 1 (Homo sapiens, UniProt Q92847, N305A); experiment: Agonist activity at human ghrelin receptor Asn7:02Ala(Asn305) mutant expressed in african green monkey COS7 cells assessed as stimulation of constitutively stimulated inositol phosphate accumulation; format: functional, cell-based, COS-7; procedure, shortened: as §1
# Chain of Growth hormone secretagogue receptor type 1 (Homo sapiens, UniProt Q92847, N305A) (Q92847 whole entry N305A): as the sequence (Q92847 whole entry) above, with N305A counted along it
# [16] = biological target: T1, Growth hormone secretagogue receptor type 1; experiment: Agonist activity at human ghrelin receptor Phe7:06Leu(Phe306) mutant expressed in african green monkey COS7 cells assessed as stimulation of constitutively stimulated inositol phosphate accumulation; format: functional, cell-based; conditions: cos-7; procedure, shortened: as §1
# Target sequence in this assay (Q92847 whole entry, looked up): as the sequence (Q92847 whole entry) above
# [17] = biological target: Growth hormone secretagogue receptor type 1 (Homo sapiens, UniProt Q92847, F312A); experiment: Agonist activity at human ghrelin receptor Phe7:09Ala(Phe312) mutant expressed in african green monkey COS7 cells assessed as stimulation of constitutively stimulated inositol phosphate accumulation; format: functional, cell-based, COS-7; procedure, shortened: as §1
# Chain of Growth hormone secretagogue receptor type 1 (Homo sapiens, UniProt Q92847, F312A) (Q92847 whole entry F312A): as the sequence (Q92847 whole entry) above, with F312A counted along it
# [18] = biological target: T1, Growth hormone secretagogue receptor type 1; experiment: Displacement of [35S]MK677 from human ghrelin receptor expressed in african green monkey COS7 cells; format: cell-based, COS-7
# Target sequence in this assay (Q92847 whole entry): as the sequence (Q92847 whole entry) above
# [19] = biological target: T1, Growth hormone secretagogue receptor type 1; experiment: Inverse agonist activity at human ghrelin receptor expressed in african green monkey COS7 cells assessed as constitutively stimulated inositol phosphate accumulation; format: functional, cell-based, COS-7
# Target sequence in this assay (Q92847 whole entry): as above
# [20] = biological target: Growth hormone secretagogue receptor type 1 (Homo sapiens, UniProt Q92847, S123A); experiment: Inverse agonist activity at human ghrelin receptor Ser3:08Ala(Ser123) mutant expressed in african green monkey COS7 cells assessed as inhibition of constitutively stimulated inositol phosphate accumulation
# Chain of Growth hormone secretagogue receptor type 1 (Homo sapiens, UniProt Q92847, S123A) (Q92847 whole entry S123A): as the sequence (Q92847 whole entry) above, with S123A counted along it
IC50 [1],IC50 [2],IC50 [3],IC50 [4],IC50 [5],IC50 [6],IC50 [7],IC50 [8],IC50 [9],IC50 [10],IC50 [11],IC50 [12],IC50 [13],IC50 [14],IC50 [15],IC50 [16],IC50 [17],IC50 [18],IC50 [19],IC50 [20],SMILES
15 nM,> 1000 nM,> 1000 nM,41 nM,> 1000 nM,> 1000 nM,6.1 nM,160 nM,0.35 nM,> 1000 nM,14 nM,> 1000 nM,> 1000 nM,> 1000 nM,15 nM,81 nM,> 1000 nM,53 nM,15 nM,28 nM,CC(C)C[C@H](NC(=O)[C@H](CC(C)C)NC(=O)[C@@H](Cc1c[nH]c2ccccc12)NC(=O)[C@H](Cc1ccccc1)NC(=O)[C@@H](Cc1c[nH]c2ccccc12)NC(=O)[C@H](C)N)C(N)=O
,,,,,,,,,,,,,,,,,60 nM,260 nM,,CC(C)C[C@H](NC(=O)[C@H](CC(C)C)NC(=O)[C@@H](Cc1c[nH]c2ccccc12)NC(=O)[C@H](Cc1ccccc1)NC(=O)[C@@H](Cc1c[nH]c2ccccc12)NC(=O)[C@@H](N)CC(=O)O)C(N)=O
,,,,,,,,,,,,,,,,,120 nM,990 nM,,CC(C)C[C@H](NC(=O)[C@H](CC(C)C)NC(=O)[C@@H](Cc1c[nH]c2ccccc12)NC(=O)[C@H](Cc1ccccc1)NC(=O)[C@@H](Cc1c[nH]c2ccccc12)NC(=O)[C@@H](N)CCC(N)=O)C(N)=O
